High-throughput results from PubChem.
MsrA inh: inhibits bovine methionine sulfoxide reductase A | purified bovine MsrA, absorbance read-out | actives 0.75% (n = 360,000) | AID 651718 | inhibition, % at 15.5 µM;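 note: 0% = vehicle wells with enzyme and 100% = reference inhibitor wells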
bovine MsrA act: bovine methionine sulfoxide reductase A activation. purified bovine MsrA, absorbance read-out. activation, % at 10.6 µM. actives 0.3% (n = 360,000). AID 602163; in the data active = activation above about 7.5%;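 note: 0% = vehicle and 100% = reference activator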
ARFGAP1 inhibitor: inhibitors of rat ARFGAP1 | Q62848 | Arfgap1-stimulated ARF1 GTP hydrolysis, GDP FP detection | inhibition, % at 16.5 µM | actives 0.26% (n = 360,000) | AID 651572;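 active = inhibition above a per-plate limit, mean inhibition of low control wells plus 3 SD, cut at about 25% in these data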;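 note: 0% = DMSO wells with enzyme and 100% = wells lacking Arfgap1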
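material = rat Arfgap1 catalytic domain, aa 1-136 | also added = human ARF1(Δ1-17)-GTP substrate | compound dosing = one concentration, 16.5 µM, DMSO 1.26% | times = GTP hydrolysis reaction 2 h at 25 °C | measured by = FP, GDP Alexa 633 tracer displaced from anti-GDP antibody, 620/688 nm | evaluation = percent inhibition of Arfgap1-stimulated GTP hydrolysis | replication = single well per compound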
ASAP1 GAP inh: inhibitors of human ASAP1 ArfGAP activity; Q9ULH1; inhibition, % at 16.5 µM; AID 624377; actives 0.19% (n = 360,000); ASAP1-stimulated ARF1 GTP hydrolysis, GDP FP detection; in the data active = inhibition above about 25%;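 note: 0% = vehicle with enzyme and substrate and 100% = no enzyme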
sPLA2-III inh: Inhibits HGIII-sPLA2 liposome hydrolysis, primary screen; Q9NZ20; QFRET BODIPY PC-A2 liposome hydrolysis, fluorescence; inhibition, % at 12.2 µM; actives 0.56% (n = 370,000); AID 743126;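 active = inhibition above mean plus 3 SD of compounds lying within the high and low control bounds, cut at about 19% in these data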;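 note: 0% = median of test compound wells and 100% = no enzyme DMSO wells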
Rev-erbA mod: modulates human Rev-erb alpha binding to DNA | P20393 | Rev-erbα–FITC-DNA binding, fluorescence polarization, 90 min | activity, % at 10 µM | actives 0.79% (n = 370,000) | AID 1259318;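 active = activity above about 14%, limit read from the data; passing the limit was not always enough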;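 note: 0% = DMSO wells with 35 nM protein and 100% = DMSO wells with 750 nM protein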
Target sequence (P20393 whole entry, looked up): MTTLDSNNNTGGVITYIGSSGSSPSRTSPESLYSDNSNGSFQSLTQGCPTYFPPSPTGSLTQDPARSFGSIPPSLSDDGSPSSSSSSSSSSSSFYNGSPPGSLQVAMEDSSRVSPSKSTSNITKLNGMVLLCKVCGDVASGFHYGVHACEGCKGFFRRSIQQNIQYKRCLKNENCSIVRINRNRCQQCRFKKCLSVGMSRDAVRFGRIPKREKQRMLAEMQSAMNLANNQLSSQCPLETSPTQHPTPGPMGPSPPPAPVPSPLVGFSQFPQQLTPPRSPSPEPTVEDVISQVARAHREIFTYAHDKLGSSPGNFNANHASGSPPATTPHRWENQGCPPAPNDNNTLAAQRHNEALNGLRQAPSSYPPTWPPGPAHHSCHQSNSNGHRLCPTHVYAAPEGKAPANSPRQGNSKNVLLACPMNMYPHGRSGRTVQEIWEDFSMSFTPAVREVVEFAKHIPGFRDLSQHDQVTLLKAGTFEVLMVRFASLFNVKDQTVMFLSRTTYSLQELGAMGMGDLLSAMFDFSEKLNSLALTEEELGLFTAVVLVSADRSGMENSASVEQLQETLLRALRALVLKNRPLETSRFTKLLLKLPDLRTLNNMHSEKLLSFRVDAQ
MsrA conf: bovine MsrA inhibition, confirmed; shares compounds with MsrA inh; purified bovine MsrA, absorbance read-out; inhibition, % at 15.5 µM; actives 41% (n = 2,300);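 note: coupled to thioredoxin reductase with NADPH and selenocystamine and DMSO as substrate; 0% = vehicle only and 100% = full effect of reference inhibitor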
Starred values were filed as active, the others as inactive; . = not tested or not shown. Hits are enriched below; roughly 2.7% of the tested compounds scored in any of these assays. Cut-off read from the data, not from the text of the source, unless noted: active = inhibition above about 4.5%; inactive = the rest.

SMILES	MsrA inh	bovine MsrA act	ARFGAP1 inhibitor	ASAP1 GAP inh	sPLA2-III inh	Rev-erbA mod	MsrA conf
O=C(O)c1cccc(-c2ccc(/C=N/NC(=O)c3cccnc3)o2)c1	5.9*	-4.6	5.1	-14.1	8.6	-0.4	6.7*
Cc1nnc(N/N=C/c2ccc(-c3ccc(Br)cc3)o2)n1N	2.1	1.5	7.5	-0.8	-4.2	1.4	.
Cc1ccc(S(=O)(=O)N2CCN(S(=O)(=O)c3ccc(C)cc3)C2)cc1	5.5*	-5.1	-4.2	0.2	-11.3	2.0	1.9
Cc1ccc2[nH]c(=O)c(CN(Cc3cccnc3)Cc3nnnn3CCN3CCOCC3)cc2c1	5.1*	-1.3	7.5	-0.3	-0.8	4.6	1.7
Cc1ccc(S(=O)(=O)N2CCCN(S(=O)(=O)c3ccc(C)cc3)CC2)cc1	-0.6	-4.0	1.7	-2.8	-6.7	3.8	.
Cc1c(C(=O)N2CCN(c3ccccn3)CC2)sc2ncnc(N3CCN(c4ccccc4)CC3)c12	-0.2	-3.5	-5.0	6.1	2.9	-0.5	.
CC(C)CNC(=O)c1coc(=O)c(Br)c1	5.7*	-5.7	5.5	-5.8	-0.6	-1.0	6.1*
CN(C)[C@@H]1CCN(c2cccc3c2S(=O)(=O)N(C2CC2)CCCO3)C1	.	.	.	.	-1.6	-1.0	.
O=S1(=O)CC(N2CCN(CCO)CC2)CN1Cc1ccccc1 (stereo not drawn)	0.5	2.4	8.6	-3.5	5.0	3.2	.
CC(=O)COc1ccc2oc(=O)cc(-c3cc4ccccc4o3)c2c1	12.7*	-2.6	-6.6	6.8	-23.5	1.3	12.3*
CCOC(=O)c1nnn(-c2nonc2-n2cccc2)c1CCl	6.4*	-5.8	-2.7	3.2	-2.6	-3.1	5.3*
Cc1onc(-c2ccccc2)c1-c1n[nH]c(=S)n1-c1ccc(C(=O)O)cc1	0.0	4.2	-7.1	6.1	4.4	-0.6	.
COc1cccc(-n2nnc3c(=O)n(Cc4ccc(C)cc4)cnc32)c1	0.3	-4.2	11.3	6.3	-0.9	3.4	.
Cn1c2c(c(=O)n(C)c1=O)C(C(F)(F)F)(C(F)(F)F)N=C(c1ccccc1Cl)N2	9.1*	-3.3	-11.0	2.0	1.9	4.0	6.7*
COc1ccc(OC)c(N(CC(=O)NCc2ccccc2)S(=O)(=O)c2ccc(OC)c(OC)c2)c1	-0.4	-1.8	-5.9	-3.2	-8.1	4.8	.
CCC(C(=O)O)n1cnc2scc(-c3ccc(C)c(C)c3)c2c1=O (stereo not drawn)	-0.7	-0.2	14.3	4.0	-0.5	-0.3	.
Cc1cc(=O)oc2c(C(=O)/C=C\c3cccs3)c(O)ccc12	5.2*	-6.0	-6.6	0.3	-2.8	-5.1	6.3*
O=C(Nc1ccccc1F)C(=Cc1sc(N2CCOCC2)nc1-c1ccccc1)C(=O)Nc1ccccc1F	4.8*	-5.9	9.3	3.3	7.7	3.2	4.4
C[C@@H]1CN(C(=O)OC(C)(C)C)CCN1c1ccc(Br)c(C#N)c1	-0.2	.	24.1	-18.8	6.6	8.4	.
O=C(N/N=C/c1ccc(N2CCCC2)c([N+](=O)[O-])c1)c1cccnc1	7.5*	-3.8	-0.1	2.7	4.9	3.8	5.5*
Cc1ccc(-n2ccc(=O)c(C(=O)Nc3ccc(S(=O)(=O)Nc4onc(C)c4C)cc3)n2)cc1	4.8*	-11.9	6.8	-9.2	-14.3	4.9	2.1
COC(=O)[C@]12C[C@H](CC(=O)NCCC(C)C)C(=O)N(CCC3=CCCCC3)C1=C[C@H](C(C)C)O[C@@H]2C1CC1	.	.	.	.	-1.7	-0.4	.
CCSc1nc2c([nH]1)c(=O)n(C)c(=S)n2C	-0.7	-0.4	7.7	5.1	6.0	2.5	.
CC1(C)OC(=O)C(=NNc2ccccc2)C(=O)O1	4.0	-7.5	1.1	-1.9	12.3	-4.3	.
Cc1ccc(N(C)S(=O)(=O)c2cccc(C(=O)Oc3ccc4c(C)cc(=O)oc4c3)c2)cc1	4.8*	-2.0	-6.8	7.4	2.9	-3.4	1.9
O=C(O)CSC(=S)N1CCCC1	2.4	1.1	2.4	-13.3	1.3	3.4	.
O=C(CCc1ccccc1)N[C@H]1[C@@H](OC(=O)c2ccc([N+](=O)[O-])cc2)CCC[C@]12C(=O)N(Cc1ccccc1)c1ccccc12	.	.	.	.	1.4	4.4	.
O=C(Nc1ccc2c(c1)Cc1ccccc1-2)NC1CCCCN(Cc2cccc(Cl)c2)C1=O (stereo not drawn)	.	.	.	.	-0.2	1.7	.
Cc1c[nH]c2cccc(-c3cc4ccccc4o3)c12	.	.	.	.	-40.7	-3.0	.
COc1cc(-n2c(C)nc3cc(C(=O)N4CCN(C(C)=O)CC4)ccc32)cc(OC)c1OC	.	.	.	.	4.0	6.1	.
